# Laboratory results: paper PMC8346222 (Science Advances, 2021)
# Assays:
# Assay in all cases: Minimum inhibitory concentration, broth microdilution
# Format in all cases: cell-based
# [1] = system: Klebsiella pneumoniae NR-41920; conditions: NR41920, read-out: Minimum inhibitory concentration
# Summary of the method: (§1)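 Broth microdilution per CLSI: test agents serially diluted across plates. Inoculum set to 0.5 McFarland, diluted in cation-adjusted Mueller Hinton broth to ~5 × 10^5 CFU/ml, then incubated aerobically at 37°C for 16 to 18 h. Gentamicin and imipenem were run as control antibiotics.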
# [2] = system: Escherichia coli ATCC 2452; conditions: ATCC2452, read-out: Minimum inhibitory concentration
# Summary of the method: as §1
# [3] = system: Escherichia coli ATCC 2469; conditions: ATCC2469, read-out: Minimum inhibitory concentration
# Summary of the method: as §1
# [4] = system: Pseudomonas aeruginosa NR-50573; conditions: NR50573, read-out: Minimum inhibitory concentration
# Summary of the method: as §1
MIC [1] [µg/mL],MIC [2] [µg/mL],MIC [3] [µg/mL],MIC [4] [µg/mL],SMILES
8,16,16,1,C[C@@H](O)[C@H]1C(=O)N2C(C(=O)O)=C(SCCN=CN)C[C@H]12 [Imipenem]
64,> 64,> 64,1,CNC(C)C1CCC(N)C(OC2C(N)CC(N)C(OC3OCC(C)(O)C(NC)C3O)C2O)O1 (centres unmarked) [Gentamicin]
